Data on 1 compound can be found in ChEMBL document CHEMBL4765360, “Design, synthesis and biological evaluation of novel potent STAT3 inhibitors based on BBI608 for cancer therapy” (Eur J Med Chem, 2020).

Experiment [1] concerns MDA-MB-231. The experiment in a line: Induction of cell cycle arrest in human MDA-MB-231 cells assessed as S phase accumulation at 1 uM incubated for 24 hrs by PI staining based flow cytometry analysis (reference value: 26.21 %). The format is functional. A general note: In flow cytometry, cells or beads pass a laser one at a time.
The target in experiment [2] is Signal transducer and activator of transcription 3 (Homo sapiens, UniProt P40763). The experiment in a line: Inhibition of STAT3 in human MDA-MB-231 cells assessed as reduction in STAT3 Y705 phosphorylation in cytoplasm at 3 uM incubated for 24 hrs by immunofluorescence staining based fluorescence microscopy. It is filed as subcellular. In short, it runs like this: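 MDA-MB-231 cells at 1×10^4 per dish, adhered overnight, then exposed to 3.0 µM for 24 h. Fixed in 4% paraformaldehyde and permeabilized with 0.5% Triton X-100. Blocked in 5% BSA for 1 h. Anti-p-STAT3 primary overnight at 4 °C, then Alexa Fluor 546 anti-rabbit for 1 h at RT. Hoechst nuclear stain; imaged by fluorescence microscopy.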

Experiment [3] has as its system MDA-MB-231. The experiment in a line: Induction of cell cycle arrest in human MDA-MB-231 cells assessed as G2/M phase accumulation at 1 uM incubated for 24 hrs by PI staining based flow cytometry analysis (reference value: 15.80 %). It is filed as functional.
Experiment [4] deals with T1, Signal transducer and activator of transcription 1-alpha/beta (Homo sapiens) (UniProt P42224).
T1 sequence (whole entry): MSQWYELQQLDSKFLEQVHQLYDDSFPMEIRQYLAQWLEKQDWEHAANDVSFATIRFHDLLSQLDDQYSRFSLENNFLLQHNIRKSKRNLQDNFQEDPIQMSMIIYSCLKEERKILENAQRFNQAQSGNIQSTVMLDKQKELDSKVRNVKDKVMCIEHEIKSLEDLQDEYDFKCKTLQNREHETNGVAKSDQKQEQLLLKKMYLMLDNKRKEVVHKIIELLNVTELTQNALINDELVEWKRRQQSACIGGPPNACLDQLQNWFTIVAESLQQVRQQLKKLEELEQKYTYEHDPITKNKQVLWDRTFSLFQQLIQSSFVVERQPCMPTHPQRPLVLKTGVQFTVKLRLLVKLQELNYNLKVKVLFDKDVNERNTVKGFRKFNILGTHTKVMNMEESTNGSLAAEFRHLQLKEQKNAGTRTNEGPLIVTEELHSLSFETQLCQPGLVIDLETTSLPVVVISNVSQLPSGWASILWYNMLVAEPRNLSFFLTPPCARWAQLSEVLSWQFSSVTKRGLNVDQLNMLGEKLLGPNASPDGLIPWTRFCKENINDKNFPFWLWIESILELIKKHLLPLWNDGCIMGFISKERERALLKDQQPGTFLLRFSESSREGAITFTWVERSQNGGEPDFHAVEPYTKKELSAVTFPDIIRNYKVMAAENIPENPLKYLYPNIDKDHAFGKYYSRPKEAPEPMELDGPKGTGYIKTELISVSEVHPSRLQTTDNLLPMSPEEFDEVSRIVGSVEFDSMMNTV
Description: Inhibition of STAT1 in human MDA-MB-231 cells assessed as reduction in STAT1 Y701 phosphorylation at 0.75 to 3 uM incubated for 24 hrs by Western blot analysis. The format is cell-based. As to conditions: dose 0.75-3 µM. The essentials:
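MDA-MB-231 cells treated with a range of concentrations for 24 h. RIPA lysates with PMSF, 40 µg protein/lane, on 10% SDS-PAGE, then PVDF. Blocked in 5% milk/TBST for 2 h. Primary antibodies to STAT3, p-STAT3(Y705), STAT1, p-STAT1(Y701), c-Myc and Cyclin D1 overnight at 4 °C; GAPDH as loading control. HRP secondary for 1 h; ECL detection.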

In experiment [5] the test system is MDA-MB-231. The experiment in a line: Antiproliferative activity against human MDA-MB-231 cells overexpressing STAT3 assessed as reduction in cell growth incubated for 48 hrs by CCK-8 assay. The format is functional, cell-based. As to conditions: MDA-MB-231, 48 h. In short, it runs like this: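 Cells seeded at 5000-7000/well and allowed to settle for 8 h at 37 °C, 5% CO2. Graded compound concentrations were then added in triplicate (DMSO <0.1%) for 48 h. Medium was replaced with 10% CCK-8 for 4 h (MDA-MB-231, MDA-MB-468) or 1 h (HepG2), and A450 was read. IC50 is mean ± SD of at least three independent experiments. HepG2 was grown in high-glucose DMEM with 10% FBS.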
A general note: Tetrazolium assays rely on reduction of a dye to a coloured formazan, in cell work by metabolically active cells.

In experiment [6] the test system is MDA-MB-231. The experiment in a line: Antitumor activity against human MDA-MB-231 cells xenografted in BALB/c mouse assessed reduction in tumor weight at 10 mg/kg, ip administered once daily for 21 days and measured on day 21 relative to control. It is filed as functional. The arrangement: scale not given: the % may be the effect or the level left. The following applies: dose 10 mg/kg/day; time 21 day. In short, it runs like this:
(§1)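 Female BALB/c nude mice, 5 weeks old (16–18 g), were given 5×10^6 MDA-MB-231 cells subcutaneously. At ~50 mm³, mice were randomized to three groups (n=6): vehicle, 5 or 10 mg/kg i.p. daily for 21 days. Tumor volume (length×width²/2) was measured every 3 days and body weight recorded. Tumors were excised and weighed at the end. TGI derived versus control; mean ± SEM.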

For experiment [7], the system named is MDA-MB-231. The experiment in a line: Induction of apoptosis in human MDA-MB-231 cells assessed as necrotic cells at 4 uM incubated for 24 hrs by annexin V-FITC and PI staining based flow cytometry analysis (reference value: 0.23 %). The format is functional.
Experiment [8] has as its system MDA-MB-231. Description: Induction of apoptosis in human MDA-MB-231 cells assessed as viable cells at 4 uM incubated for 24 hrs by annexin V-FITC and PI staining based flow cytometry analysis (reference value: 93.37 %). It is filed as functional. As to conditions: read-out: Activity.
The subject of experiment [9] is MDA-MB-231. Description: Induction of cell cycle arrest in human MDA-MB-231 cells assessed as G0/G1 phase accumulation at 2 uM incubated for 24 hrs by PI staining based flow cytometry analysis (reference value: 57.99 %). The format is functional.
Experiment [10] has as its system MDA-MB-231. Description: Induction of apoptosis in human MDA-MB-231 cells assessed as late apoptotic cells at 4 uM incubated for 24 hrs by annexin V-FITC and PI staining based flow cytometry analysis (reference value: 3.72 %). The format is functional.
Experiment [11] deals with MDA-MB-231. Description: Induction of apoptosis in human MDA-MB-231 cells assessed as viable cells at 2 uM incubated for 24 hrs by annexin V-FITC and PI staining based flow cytometry analysis (reference value: 93.37 %). As to conditions: read-out: Activity. The format is functional.
For experiment [12], the system named is MDA-MB-231. Description: Antitumor activity against human MDA-MB-231 cells xenografted in BALB/c mouse assessed as reduction in tumor growth at 10 mg/kg, ip administered once daily for 21 days and measured on day 21 relative to control. The format is functional. As to conditions: MDA-MB-231, ip, 504 h, time 21 day, read-out: TGI. The essentials: as §1
In general terms: A xenograft is tissue or cells of one species grown in another, often human tumour cells in immunodeficient mice.

The test system of experiment [13] is MDA-MB-231. The experiment in a line: Induction of apoptosis in human MDA-MB-231 cells assessed as viable cells at 1 uM incubated for 24 hrs by annexin V-FITC and PI staining based flow cytometry analysis (reference value: 93.37 %). The format is functional. As to conditions: read-out: Activity.
Experiment [14] deals with MDA-MB-231. Description: Induction of cell cycle arrest in human MDA-MB-231 cells assessed as G0/G1 phase accumulation at 4 uM incubated for 24 hrs by PI staining based flow cytometry analysis (reference value: 57.99 %). The format is functional.
In experiment [15] the test system is MDA-MB-231. Description: Induction of cell cycle arrest in human MDA-MB-231 cells assessed as S phase accumulation at 2 uM incubated for 24 hrs by PI staining based flow cytometry analysis (reference value: 26.21 %). It is filed as functional.
For experiment [16], the system named is MDA-MB-231. Description: Induction of cell cycle arrest in human MDA-MB-231 cells assessed as S phase accumulation at 4 uM incubated for 24 hrs by PI staining based flow cytometry analysis (reference value: 26.21 %). The format is functional.

Calls of active or inactive are those of the source. No cut-off for these calls is given here.

Chain of Signal transducer and activator of transcription 3 (P40763 whole entry): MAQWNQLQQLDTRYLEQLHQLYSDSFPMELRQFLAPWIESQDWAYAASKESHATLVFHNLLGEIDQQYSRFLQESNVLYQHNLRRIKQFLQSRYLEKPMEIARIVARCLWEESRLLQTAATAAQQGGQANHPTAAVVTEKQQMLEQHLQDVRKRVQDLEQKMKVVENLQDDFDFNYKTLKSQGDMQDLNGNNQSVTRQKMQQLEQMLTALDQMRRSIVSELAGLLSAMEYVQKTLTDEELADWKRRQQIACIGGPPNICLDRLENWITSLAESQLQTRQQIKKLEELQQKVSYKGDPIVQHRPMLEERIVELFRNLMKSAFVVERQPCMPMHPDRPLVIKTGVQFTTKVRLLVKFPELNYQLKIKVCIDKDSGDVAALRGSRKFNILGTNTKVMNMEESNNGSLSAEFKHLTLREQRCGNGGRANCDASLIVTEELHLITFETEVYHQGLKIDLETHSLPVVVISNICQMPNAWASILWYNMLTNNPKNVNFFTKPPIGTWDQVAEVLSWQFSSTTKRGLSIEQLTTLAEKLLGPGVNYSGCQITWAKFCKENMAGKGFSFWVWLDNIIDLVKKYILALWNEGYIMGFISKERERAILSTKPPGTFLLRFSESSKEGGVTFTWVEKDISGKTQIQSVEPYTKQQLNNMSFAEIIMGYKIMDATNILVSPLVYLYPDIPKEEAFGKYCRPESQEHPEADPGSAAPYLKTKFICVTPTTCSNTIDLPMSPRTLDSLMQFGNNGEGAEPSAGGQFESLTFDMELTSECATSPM

Turning to `COc1ccc(NC2=CC(=O)c3cc(C(C)=O)oc3C2=O)cc1`, the Activity in the experiment on MDA-MB-231 [1] turned out to be 34.31%; in the experiment with MDA-MB-231 [3], 16.27%; with MDA-MB-231 [6], 45.19%; in the experiment with MDA-MB-231 [7], 0.77%; with MDA-MB-231 [9] it was 40.49%; with MDA-MB-231 [10], 22.03%. Besides, the Activity was found to be 35.39% in the experiment with MDA-MB-231 [14], 46.21% with MDA-MB-231 [15] and 57.09% with MDA-MB-231 [16]. Moreover, the inhibition result in experiment [2] is “Active”. Also, the inhibition entry in experiment [4] is “inactive”. Moreover, the half-inhibitory concentration (IC50) – broadly, the concentration needed to halve the response being measured – in the experiment with MDA-MB-231 [5] was 0.67 µM. For the same compound, in the experiment on MDA-MB-231 [8], the viability at 4 µM came out at 67%. Also, the viability at 2 µM in the experiment with MDA-MB-231 [11] was found to be 82.2%. Further, in the experiment with MDA-MB-231 [12], the inhibition in vivo at 10 mg/kg/day turned out to be 54.6%. Moreover, in the experiment on MDA-MB-231 [13], the viability at 1 µM was 87.9%.
